Screening results (PubChem BioAssay)
Compounds with a hit are over-represented: about 2.7% of the library has one in this group of screens.
RBBP9 inh: inhibitors of human serine hydrolase RBBP9 | O75884 | recombinant RBBP9, FP-Rh probe fluorescence polarization | inhibition, % at 7.94 µM | 0.2% of 220,000 active | AID 1515;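 active = inhibition above the campaign mean of all tested compounds plus 3 SD, cut at about 14% in these data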
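Measured by: FP readout at 525/598 nm; material: recombinant human RBBP9; also added: Serine-hydrolase probe FP-Rh, 375 nM pre-mixing; medium: Tris buffer pH 8.0, NaCl, Pluronic; replication: one well per compound; doses: one concentration, 7.94 µM nominal, 0.794% DMSO; timing: preincubation 30 min plus labeling 45 min at 25 °C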
PfM18AAP inh: blocks P. falciparum M18 aspartyl aminopeptidase. recombinant PfM18AAP, H-Glu-NHMec fluorogenic cleavage. inhibition, % at 7.35 µM. 1.2% of 290,000 active. AID 1822;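 active = inhibition above the campaign mean inhibition over all tested compounds plus 3 SD, cut at about 28% in these data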
Wee1 stabilizer: human Wee1 degradation inhibition, primary screen; 1.2% of 220,000 active; reporter increase, % at 5 µM; AID 1321; HeLa Luc-Wee1K328M stability, luciferase luminescence; 100% = proteasome inhibitor MG132 effect; P30291;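 active = activation above the mean of all tested compounds plus 3 SD, set per screening run, cut at about 8.8% in these data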;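 also: cells exposed to compound for 20 h before luminescence read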
Target sequence (P30291 whole entry K328M): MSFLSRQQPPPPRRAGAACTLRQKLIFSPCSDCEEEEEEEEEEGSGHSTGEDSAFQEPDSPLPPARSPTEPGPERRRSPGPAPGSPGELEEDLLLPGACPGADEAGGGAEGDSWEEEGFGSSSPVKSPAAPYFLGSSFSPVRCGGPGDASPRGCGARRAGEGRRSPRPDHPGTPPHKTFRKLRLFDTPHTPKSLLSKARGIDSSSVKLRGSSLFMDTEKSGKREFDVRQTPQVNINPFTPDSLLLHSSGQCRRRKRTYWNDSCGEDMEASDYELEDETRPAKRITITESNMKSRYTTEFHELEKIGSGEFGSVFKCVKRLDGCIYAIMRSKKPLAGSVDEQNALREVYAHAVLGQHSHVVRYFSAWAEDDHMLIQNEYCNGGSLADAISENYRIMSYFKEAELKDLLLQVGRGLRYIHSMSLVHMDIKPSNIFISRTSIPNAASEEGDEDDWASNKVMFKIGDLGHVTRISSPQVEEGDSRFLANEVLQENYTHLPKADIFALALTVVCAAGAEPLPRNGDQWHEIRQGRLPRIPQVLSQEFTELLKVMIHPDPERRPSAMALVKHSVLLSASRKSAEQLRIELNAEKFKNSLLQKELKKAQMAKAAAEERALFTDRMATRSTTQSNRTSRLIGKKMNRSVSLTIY
zVAD death inh: blocks zVAD induced death of L929 cells; L929 zVAD necroptosis rescue, ATP luminescence, 24 h; with zVAD 60 µM; viability rescue, % at 10 µM; 0.38% of 220,000 active;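 active = activation, scaled between plate controls, above about 75%, limit read from the data; inactive = activation under that limit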
TNF death inh: blocks TNF-alpha induced death of Jurkat FADD-/- cells. 0.068% of 220,000 active. Jurkat FADD-/- TNF necroptosis rescue, ATP luminescence, 24 h; 0 = TNF only, 100 = no-TNF cells. activation (protection from cell death), % at 10 µM;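 active = activation, meaning protection from cell death, of at least 50% relative to plate controls; inactive = activation below 50%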;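 also: necroptosis triggered by 40 ng/mL TNF-alpha added together with compound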
p97 inhibitor: blocks human p97 ATPase activity; P55072; recombinant p97 ATPase, Kinase-Glo ATP luminescence, 3 h; inhibition, % at 8 µM; 0.42% of 220,000 active; AID 1481; in the data active = inhibition above about 15%
Wee1 degr conf: human Wee1 degradation inhibition, confirmation. shares compounds with Wee1 stabilizer. HeLa Luc-Wee1K328M degradation, luminescence; vehicle 0%, proteasome-blocked wells 100%. activation, % at 5 µM. 4% of 1,100 active; in the data active = activation above about 8.9%
zVAD necrop conf: confirmed blocker of zVAD induced death in L929 cells; shares compounds with zVAD death inh; L929 zVAD-induced necroptosis rescue, ATP luminescence, 24 h; activation (protection from necroptosis), % at 10 µM; 16% of 760 active; AID 463117;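 active = mean protection from necroptosis of at least 50% over duplicate tests; inactive = mean protection below 50%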
p97 inh conf: confirmation of human p97 ATPase inhibitors. shares compounds with p97 inhibitor. recombinant p97 ATPase, Kinase-Glo ATP luminescence. inhibition, % at 8 µM. 44% of 760 active. AID 1517;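 active = percent inhibition of p97 ATPase above a set limit, the primary screen's mean plus 3 SD, cut at about 15% in these data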
Numbers stand for hits; ! = repeats disagree.

How did c1csc(CN2CCNCC2)c1 do in these assays?
RBBP9 inh: inactive; PfM18AAP inh: inactive; Wee1 stabilizer: inactive; zVAD death inh: inactive; TNF death inh: inactive; p97 inhibitor: inactive

Results for CN(C)/C=C1/C(=O)NC(=O)N(CCNc2ncc(C(F)(F)F)cc2Cl)C1=O ?
RBBP9 inh: inactive; PfM18AAP inh: inactive; Wee1 stabilizer: inactive; zVAD death inh: inactive; TNF death inh: inactive; p97 inhibitor: inactive

What do the screens show for `C[C@H]1CCC[C@@H](O)CCC/C=C/c2cc(O)cc(O)c2C(=O)O1`?
RBBP9 inh: inactive; PfM18AAP inh: inactive; Wee1 stabilizer: inactive; zVAD death inh: 79; TNF death inh: inactive; p97 inhibitor: inactive; zVAD necrop conf: inactive

What do the screens show for `CC1CCC[C@H](O)CCCCCc2cc(O)cc(O)c2C(=O)O1` (stereo partly specified)?
RBBP9 inh: inactive; PfM18AAP inh: inactive; Wee1 stabilizer: inactive; zVAD death inh: inactive; TNF death inh: inactive; p97 inhibitor: 17; p97 inh conf: 25

How did CCn1cc(CN2CCCC(C(=O)c3sccc3C)C2)cn1 (stereo unspecified) do in these assays?
RBBP9 inh: inactive; PfM18AAP inh: inactive; Wee1 stabilizer: 11; zVAD death inh: inactive; TNF death inh: inactive; p97 inhibitor: inactive; Wee1 degr conf: inactive

What do the screens show for `CCN1C(=O)C(=Cc2ccc(N3CCOCC3)o2)C(=O)N(CC)C1=S`?
RBBP9 inh: inactive; PfM18AAP inh: inactive; Wee1 stabilizer: inactive; zVAD death inh: inactive; TNF death inh: inactive; p97 inhibitor: inactive

What do the screens show for `Clc1ccc(N2CC2c2ccncc2)cc1` (stereo unspecified)?
PfM18AAP inh: inactive

What do the screens show for `S=P(NC1CCCCC1)(N1CC1)N1CC1`?
RBBP9 inh: inactive; PfM18AAP inh: inactive; Wee1 stabilizer: inactive; zVAD death inh: inactive; TNF death inh: inactive; p97 inhibitor: inactive

What do the screens show for `C[C@H]1CCC[C@H](O)CCCCCc2cc(O)cc(O)c2C(=O)O1`?
RBBP9 inh: inactive; PfM18AAP inh: inactive; Wee1 stabilizer: inactive; zVAD death inh: inactive; TNF death inh: inactive; p97 inhibitor: inactive

Results for Cc1cc([N+](=O)[O-])c2ccccc2[n+]1[O-] ?
RBBP9 inh: inactive; PfM18AAP inh: inactive; Wee1 stabilizer: inactive; zVAD death inh: 81; TNF death inh: inactive; p97 inhibitor: inactive; zVAD necrop conf: 67

Results for COc1ccc(NC2=NC(C)(C)CS2)cc1 ?
RBBP9 inh: inactive; PfM18AAP inh: inactive; Wee1 stabilizer: 16; zVAD death inh: inactive; TNF death inh: inactive; p97 inhibitor: inactive; Wee1 degr conf: inactive

Results for CCCCC(=O)N/N=C/c1c(O)n(CCc2ccccc2)c(=O)[nH]c1=O ?
RBBP9 inh: inactive; PfM18AAP inh: inactive; Wee1 stabilizer: 21; zVAD death inh: inactive; TNF death inh: inactive; p97 inhibitor: inactive; Wee1 degr conf: inactive

How did c1cncc(C2CCCCN2)c1 (stereo unspecified) do in these assays?
RBBP9 inh: inactive; PfM18AAP inh: inactive; Wee1 stabilizer: inactive; zVAD death inh: inactive; TNF death inh: inactive; p97 inhibitor: inactive

What do the screens show for `COc1ccc(NC2=NCC(C)S2)cc1` (stereo unspecified)?
RBBP9 inh: inactive; PfM18AAP inh: inactive; Wee1 stabilizer: inactive; zVAD death inh: inactive; TNF death inh: inactive; p97 inhibitor: inactive

How did N#Cc1ccc(NC(=O)CN2CCCCCC2)cc1Cl do in these assays?
PfM18AAP inh: inactive

Results for CN1CCC(n2nccc2N)CC1 ?
RBBP9 inh: inactive; PfM18AAP inh: inactive; Wee1 stabilizer: inactive; zVAD death inh: inactive; TNF death inh: inactive; p97 inhibitor: 15; p97 inh conf: inactive

How did CC(C)=CCc1c(O)cc2c(c1O)C(=O)CC(c1ccc(O)cc1)O2 (stereo unspecified) do in these assays?
zVAD death inh: inactive; TNF death inh: inactive

How did Cc1c(C(=O)N2CCC3(CC2)OCCO3)oc2ccc(S(=O)(=O)N3CCCCC3)cc12 do in these assays?
RBBP9 inh: inactive; PfM18AAP inh: inactive; Wee1 stabilizer: inactive; TNF death inh: inactive; p97 inhibitor: inactive

How did O=C(C1CC(c2ccc(F)cc2)=NO1)N1CCC2(CC1)OCCO2 (stereo unspecified) do in these assays?
RBBP9 inh: inactive; PfM18AAP inh: inactive; Wee1 stabilizer: inactive; zVAD death inh: inactive; TNF death inh: inactive; p97 inhibitor: inactive

How did CC(C)N1OC2CC1c1nc3ccccc3n1C2 (stereo unspecified) do in these assays?
zVAD death inh: inactive; TNF death inh: inactive

How did CCN(CC)c1ccc(N=Cc2c(O)n(-c3cc(OC)ccc3OC)c(=O)[nH]c2=O)cc1 do in these assays?
RBBP9 inh: inactive; PfM18AAP inh: 34; Wee1 stabilizer: inactive; zVAD death inh: inactive; TNF death inh: inactive; p97 inhibitor: inactive

What do the screens show for `OC(CN1CCCCC1)c1c[nH]c2ccccc12` (stereo unspecified)?
PfM18AAP inh: inactive

Results for c1cncc(C2Nc3cccc4cccc(c34)N2)c1 ?
RBBP9 inh: inactive; PfM18AAP inh: 35!; Wee1 stabilizer: 11; zVAD death inh: inactive; TNF death inh: inactive; p97 inhibitor: inactive

What do the screens show for `Cc1nc2c(=O)n(C)c(=O)nc-2n(C)n1`?
RBBP9 inh: inactive; PfM18AAP inh: inactive; Wee1 stabilizer: inactive; zVAD death inh: inactive; TNF death inh: inactive; p97 inhibitor: 31; p97 inh conf: 38

What do the screens show for `Nc1ccnn1C1CCNCC1`?
RBBP9 inh: inactive; PfM18AAP inh: inactive; Wee1 stabilizer: inactive; zVAD death inh: inactive; TNF death inh: inactive; p97 inhibitor: inactive

Results for CN1C(=O)C(=Cc2ccc(N3CCOCC3)o2)C(=O)N(C)C1=S ?
RBBP9 inh: inactive; PfM18AAP inh: inactive; Wee1 stabilizer: inactive; zVAD death inh: inactive; TNF death inh: inactive; p97 inhibitor: 19; p97 inh conf: inactive

How did O=c1[nH]c(=S)n(C2CC2)c(O)c1C=Nc1ccc2c(c1)OCO2 do in these assays?
RBBP9 inh: inactive; PfM18AAP inh: inactive; Wee1 stabilizer: inactive; zVAD death inh: inactive; TNF death inh: inactive; p97 inhibitor: inactive

What do the screens show for `O=C(C1CC(c2ccc(Cl)c(Cl)c2)=NO1)N1CCC2(CC1)OCCO2` (stereo unspecified)?
RBBP9 inh: inactive; PfM18AAP inh: inactive; Wee1 stabilizer: 9.8; zVAD death inh: inactive; TNF death inh: inactive; p97 inhibitor: inactive
